Assay outcomes (PubChem)
MLL AF4-AF9 inh = blocks AF4 peptide binding to human AF9 | 350,000 tested, 0.47% active | AlphaScreen, biotin-AF4 peptide binding to FLAG-AF9 | AID 651704 | P42568 | inhibition, % at 10 µM;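 active = every replicate reaching a set inhibition limit, whatever the replicate mean, cut at about 25% in these data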;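 note: 0% = plate neutral control median and 100% = total signal loss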
Target sequence (P42568 whole entry, looked up): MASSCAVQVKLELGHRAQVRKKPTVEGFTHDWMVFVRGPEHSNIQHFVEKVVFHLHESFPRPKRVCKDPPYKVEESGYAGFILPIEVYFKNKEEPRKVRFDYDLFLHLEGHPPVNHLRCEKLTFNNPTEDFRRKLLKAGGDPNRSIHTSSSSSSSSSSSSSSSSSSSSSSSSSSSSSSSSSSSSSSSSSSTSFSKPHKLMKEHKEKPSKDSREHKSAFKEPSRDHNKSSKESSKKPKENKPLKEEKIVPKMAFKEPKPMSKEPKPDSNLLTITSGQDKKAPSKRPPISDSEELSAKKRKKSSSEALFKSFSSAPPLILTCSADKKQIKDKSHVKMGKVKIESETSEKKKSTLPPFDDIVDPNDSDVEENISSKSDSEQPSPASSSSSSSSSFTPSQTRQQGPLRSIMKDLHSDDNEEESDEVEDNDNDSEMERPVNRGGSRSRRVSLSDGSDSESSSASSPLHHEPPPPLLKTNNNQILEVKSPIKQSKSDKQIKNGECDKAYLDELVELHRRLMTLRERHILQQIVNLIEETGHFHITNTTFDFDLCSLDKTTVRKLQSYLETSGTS
GSIS activator = primary screen for activators of insulin secretion dependent on glucose, INS-1E cells, GLuc reporter luminescence. INS-1E GLuc reporter insulin secretion, 2-3 h. activation, % at 16.6 µM. 370,000 tested, 0.61% active;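 active = lowest replicate activation of at least 40%, so every replicate reaches that level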;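 note: 0% = median of neutral control wells and 100% = median of IBMX positive control wells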
RAD52 anneal inh = inhibitors of human RAD52 DNA annealing; inhibition, % at 18.7 µM; recombinant RAD52 DNA annealing, FRET fluorescence; 360,000 tested, 0.46% active; AID 651710; P43351;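 active = every replicate showing at least 50% inhibition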
ERAP1 HTS inh = inhibitors of human ERAP1 aminopeptidase; recombinant ERAP1, Leu-AMC fluorescence, 60 min; inhibition, % at 10.7 µM; 340,000 tested, 0.15% active; AID 652197;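 active = mean replicate inhibition of at least 30%, or all replicates individually reaching that 30% level; inactive = mean below 30% and not every replicate reaching it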;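 note: 0% = neutral control wells and 100% = L-leucinethiol positive control wells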
S100A4 MyoIIA = inhibitors of human S100A4 binding to myosin IIA peptide; AID 652163; inhibition, % at 10.7 µM; 360,000 tested, 0.14% active; S100A4/TAMRA-MyoIIA peptide fluorescence polarization;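 active = mean inhibition of at least 70% across replicates, with every replicate also reaching that level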
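Material: S100A4 monomer (human). Medium: Calcium-containing HEPES buffer, pH 7.2. Probe or stimulus: labelled myosin peptide probe, 5 nM. Compound dosing: one concentration per compound. Timing: polarization read 5 min after assay mix addition, stable 5–60 min. Benchmarks: DMSO as neutral control, TFP as positive control.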
Active calls of the source: *; i = inactive; nt = no result given; ! = not active in a repeat. Most compounds without a hit are left out; they make up all but 1.5% or so of the library.

SMILES	MLL AF4-AF9 inh	GSIS activator	RAD52 anneal inh	ERAP1 HTS inh	S100A4 MyoIIA
C[C@H](NC(=O)C[C@H]1CC[C@H]2[C@@H](COC[C@H](O)CN2C(=O)Nc2ccccc2)O1)c1ccccc1	-2	-8	13	43*	3
COc1ccc(S(=O)(=O)N[C@@H]2CC[C@@H](CC(=O)NCc3ccccc3F)O[C@H]2CO)cc1	0	8	-7	0	-34
COC(=O)[C@]12C[C@H](CC(=O)NCCc3ccccc3OC)C(=O)N(CCC3=CCCCC3)C1=C[C@H](C(C)(C)C)O[C@@H]2C	-8	41*	-8	-3	5
COc1cc(C(=O)C(=O)c2ccc(OC)c(OC)c2)ccc1O	-2	45*	-2	5	-3
CN(C)CCn1c(=O)n(-c2ccc(F)cc2)c(=O)c2c3c(sc21)CCCCC3	0	-6	-7	6	2
COc1ccc(CN(C)C[C@@H]2OCCCC[C@H](C)Oc3ccc(NS(=O)(=O)c4ccc(OC)cc4)cc3C(=O)N([C@@H](C)CO)C[C@@H]2C)cc1	nt	-14	nt	nt	nt
CC(C)NC(=O)N(C)C[C@H]1Oc2c(NC(=O)Cn3cnnn3)cccc2C(=O)N([C@H](C)CO)C[C@@H]1C	nt	-4	nt	nt	nt
COC(=O)C1=C(C)N(Cc2cccc(C(F)(F)F)c2)C(=NCc2ccc(OC)cc2)NC1c1ccccc1C(F)(F)F (stereo not given)	nt	40*	-47	0	-6
CNC[C@@H]1Oc2cc(C#CC(C)(C)O)ccc2S(=O)(=O)N([C@@H](C)CO)C[C@H]1C	-2	19	-22	5	7
CC(C)CC#Cc1ccc([C@@H]2[C@H]3CN(S(C)(=O)=O)CC(=O)N3[C@H]2CO)cc1	nt	26	nt	nt	nt
O=C(C[C@H]1C=C[C@H](NC(=O)Nc2ccc(F)cc2)[C@@H](CO)O1)NCCN1CCCC1	5	4	0	3	-4
c1cncc(CSc2ccc(-c3cccnc3)nn2)c1	0	-1	-14	-3	-4
C[C@@H]1CN([C@@H](C)CO)C(=O)c2cc(NC(=O)c3ccncc3)ccc2O[C@@H](C)CCCCO[C@H]1CN(C)Cc1ccc(C(=O)O)cc1	-3	19	96*	3	2
Cc1ccc2[nH]c(=O)c(CN(CC3CCCO3)C(=O)c3cccs3)cc2c1 (stereo not given)	-4	156*	4	-3	-1
C/C=C/c1ccc(C2[C@@H]3CN(Cc4ccc5c(c4)OCO5)C[C@H]2N3)cc1 (stereo not given in full)	14	-2	61*!	1	0
CCOc1ccc(Oc2ccc(S(=O)(=O)N3CCOCC3)cc2NC(=O)C2=COCCO2)cc1	-16	-21	-7	-3	-5
COc1ccc(OC)c(N(CC(=O)NN=C2CCN(C)CC2)S(=O)(=O)c2ccccc2)c1	1	93*	-3	-1	4
CC=Cc1ccc2n(c1=O)C[C@H]1[C@H](CO)[C@@H](C(=O)NC3CCCCC3)N(CCC)[C@@H]21 (mixture of isomers)	nt	9	nt	nt	nt
Oc1ccc[n+](CCCCC[n+]2cccc(O)c2)c1	-21	17	-12	nt	-7
C=C1C(=O)OC2C1CCC(C)=C1C(=O)C3OC3(C)C12 (stereo not given)	-5	134*	-6	-3	-9
CN1CCN(S(=O)(=O)c2ccc(C3CCCCC3)cc2)CC1	0	5	-19	96*	-5
O=C(C[C@H]1CC[C@@H]2[C@H](COC[C@H](O)CN2C(=O)Nc2ccccc2)O1)NC1Cc2ccccc2C1	1	0	8	1	1
Cc1ccc2c(c1)C(c1ccncc1)=NNC(c1ccccc1)=N2	0	-1	-6	2	-1
C[C@@H]1C(=O)N[C@@H](c2ccc(F)cc2)CC=CC[C@H](C)Oc2ccccc2C(=O)N1C (mixture of isomers)	nt	-1	nt	nt	nt
CO[C@@H]1CN(C)C(=O)c2ccc(NC(C)=O)cc2OC[C@@H](C)N(CC2CCCCC2)C[C@H]1C	nt	-8	nt	nt	nt
SMILES	MLL AF4-AF9 inh	GSIS activator	RAD52 anneal inh	ERAP1 HTS inh	S100A4 MyoIIA
Cc1cc(C)n(-c2nc(NCCCN(C)C)c3c4c(sc3n2)CCCC4)n1	nt	14	53*	0	-1
C[C@@H]1CN([C@@H](C)CO)C(=O)c2c(c3ccccc3n2C)-c2ccccc2CO[C@H]1CN(C)Cc1ccccc1	nt	-8	nt	nt	nt
COCCNC(=O)CN(C(=O)CCC(=O)Nc1ccccn1)c1cc(C)ccc1C	26*	-1	5	-1	-5
Cc1cccc(NC(=O)CN2C(=O)NC3(CCCCCCC3)C2=O)c1C	4	7	-5	1	-7
CCOC(=O)N1CCN(S(=O)(=O)c2ccc(C(=O)N(CCCN(C)C)c3nc4ccc(Cl)cc4s3)cc2)CC1	4	-68	16	2	6
C[C@H](CO)N1C[C@H](C)[C@H](CN(C)Cc2ccc(-c3ccccc3)cc2)Oc2ccc(N(C)C)cc2C1=O	49*	9	15	-2	-5
CC(=O)Oc1ccc(Cl)cc1/C=C/c1ccc2ccccc2n1	nt	53*	nt	nt	nt
COCC#Cc1ccc([C@H]2[C@@H](CO)N3C(=O)CN(C(=O)Nc4cc(F)ccc4F)C[C@H]23)cc1	nt	4	nt	nt	nt
Cc1cc(N2CCOCC2)nc2ccc(NC(=S)N3CCCCC3C)cc12 (stereo not given)	10	-15	-15	-5	3
COc1ccc(C2=Nn3c(nnc3-c3ccccc3C(F)(F)F)SC2)cc1OC1CCOC1 (stereo not given)	-8	75*	-3	1	3
CC(C)C[C@@H]1COCc2cn(nn2)CC[C@H](Cc2ccc(-c3ccccc3)cc2)C(=O)N1	nt	-4	nt	nt	nt
CN(C)CCN(C(=O)c1cccc2ccccc12)c1nc2cc3c(cc2s1)OCO3	28*	-45	0	-8	11
O=C(COc1ccccc1)N(Cc1cccc(F)c1)C1CCS(=O)(=O)C1 (stereo not given)	-6	51*	-4	1	2
C[C@H]1CC=CC[C@@H](c2ccccc2)NC(=O)[C@H](Cc2ccccc2)N(C)C(=O)c2ccccc2O1 (mixture of isomers)	nt	-10	nt	nt	nt
CC1(C)Cc2ccccc2C(CSc2ccccc2C(=O)O)=N1	11	16	-16	-1	10
COc1cccc(-c2ccc([C@@H]3[C@H](CO)N4CCCCN(C(=O)c5ccc(F)cc5)C[C@@H]34)cc2)c1	-3	-23	-2	2	113*
CCC1(CC)NC(=O)N(CC(=O)OCC(=O)NC(=O)c2ccc(Cl)cc2)C1=O	-5	7	-26	4	-1
C[C@@H]1CN([C@@H](C)CO)C(=O)c2cc(N(C)C)ccc2O[C@@H]1CN(C)Cc1ccc(-c2ccccc2)cc1	48*	-4	12	-5	-6
COc1ccc2c(c1)C(=NNC(=O)c1ccccn1)c1cc(OC)ccc1-2	nt	146*	nt	nt	nt
